Assay results as given in article PMC2812011 (Cancer cell, 2009).

Tests used:
Jak2 kinase = Jak2 kinase (Homo sapiens, UniProt O60674); test: Jak2 kinetic studies; assay type: biochemical
TEL-Jak2 = TEL-Jak2 (Homo sapiens, UniProt O60674+P41212); test: Stat5 phosphorylation in Ba/F3 TEL-Jak2 cells; assay type: cell-based
TEL-Jak3 = test: Stat5 phosphorylation in Ba/F3 TEL-Jak3 cells; assay type: cell-based; settings: at or below 1 µM
TEL-Jak1 = test: Stat5 phosphorylation in Ba/F3 TEL-Jak1 cells; assay type: cell-based; settings: at or below 1 µM
TEL-Tyk2 = test: Stat5 phosphorylation in Ba/F3 TEL-Tyk2 cells; assay type: cell-based; settings: at or below 1 µM
panel of 82 kinases = test: Kinase selectivity panel of 82 kinases; assay type: biochemical; settings: 0.10 µM, at or near Km for ATP; count includes Jak2
Summary of the method: (§1)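 Kinase selectivity panel of 82 kinases chosen to span the kinome by binding-site similarity and gatekeeper residue. Each kinase was assayed with ATP at or near its Km. The test compound was tested at three concentrations: 0.01, 0.10 and 1.0 µM. Percent inhibition was scored, and kinases inhibited by more than 50% were counted.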

Aurora A = Aurora A in kinase panel; assay type: biochemical
Summary of the method: as §1

MEF-Stat3-YFP tumors = test: MEF-Stat3-YFP tumor growth in athymic mice; assay type: in vivo; settings: 50 mg/kg p.o. once daily, relative to vehicle; p = 0.001, n=6
pStat3 Tyr705 [1] = test: pStat3 in MEF-Stat3-YFP tumor lysates; assay type: in vivo, mice; settings: 2 h post treatment, 50 mg/kg
[2] = tested on: DU145, MDAH2774, and MDA-MB-468 cells; test: 72 h viability assay in solid tumor cell lines; assay type: cell-based; settings: Homo sapiens
DU145 xenografts = test: DU145 xenograft tumor growth; assay type: in vivo, mice; settings: DU145, 50 mg/kg p.o. once daily, 26 d; p < 0.001, n=7
MDA-MB-468 xenografts = test: MDA-MB-468 xenograft tumor growth; assay type: in vivo, mice; settings: MDA-MB-468, 50 mg/kg p.o. once daily, 30 d; p < 0.001, n=7
MDAH2774 xenografts = test: MDAH2774 xenograft tumor growth; assay type: in vivo, mice; settings: 26 d, p < 0.001, n=10
[3] = tested on: 786-0 renal cell carcinoma vector control xenografts; test: 786-0 vector control xenograft tumor growth; assay type: in vivo, mice; settings: 50 mg/kg, 41 d, p = 0.038, n = 10
[4] = tested on: 786-0 xenografts expressing Stat3C; test: 786-0 Stat3C xenograft tumor growth; assay type: in vivo, mice; settings: 786-0 expressing Stat3C, 50 mg/kg, 41 d
pStat3 Tyr705 [5] = test: Constitutive pStat3 in DU145, MDA-MB-468 and MDAH2774 cells; assay type: cell-based, human; settings: 2 h, DU145, MDA-MB-468, MDAH2774
pStat3 Tyr705 [6] = test: Pharmacodynamics in xenograft tumor lysates and sections; assay type: in vivo, mice
LN-17 cells = test: LN-17 prostate cancer cells: pStat3, MTS viability, Annexin V; assay type: cell-based, human
Jak1 = settings: enzymatic assays, at Km ATP

Chain of Jak2 kinase (O60674 808-1132): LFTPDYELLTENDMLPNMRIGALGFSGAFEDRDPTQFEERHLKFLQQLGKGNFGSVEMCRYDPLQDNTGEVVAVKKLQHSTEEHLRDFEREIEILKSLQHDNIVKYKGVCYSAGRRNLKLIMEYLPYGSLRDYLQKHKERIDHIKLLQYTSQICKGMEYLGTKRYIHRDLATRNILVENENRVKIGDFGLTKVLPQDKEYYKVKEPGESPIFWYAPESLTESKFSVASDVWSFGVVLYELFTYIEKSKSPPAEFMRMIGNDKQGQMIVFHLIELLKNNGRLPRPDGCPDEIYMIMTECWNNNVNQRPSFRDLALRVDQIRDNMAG
Chain of TEL-Jak2 (O60674 849-1132 limits assumed, one chain of several): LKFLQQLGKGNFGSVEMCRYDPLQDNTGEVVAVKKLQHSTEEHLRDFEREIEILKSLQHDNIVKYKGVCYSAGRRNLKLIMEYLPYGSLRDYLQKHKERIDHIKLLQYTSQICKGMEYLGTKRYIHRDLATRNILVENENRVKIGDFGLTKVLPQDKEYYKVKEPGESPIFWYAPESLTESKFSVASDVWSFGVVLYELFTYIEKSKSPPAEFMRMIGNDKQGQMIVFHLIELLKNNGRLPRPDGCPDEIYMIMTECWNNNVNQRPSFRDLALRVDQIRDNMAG

Cc1cc(Nc2nc(N[C@@H](C)c3ncc(F)cn3)ncc2Cl)n[nH]1 [AZD1480]
Ki (Jak2 kinase): 0.26 nM | IC50 (TEL-Jak2): 46 nM | inhibition of STAT5 phosphorylation (TEL-Jak3): little or no inhibition | inhibition of STAT5 phosphorylation (TEL-Jak1): little or no inhibition | inhibition of STAT5 phosphorylation (TEL-Tyk2): little or no inhibition | kinases inhibited by greater than 50% (panel of 82 kinases): 11/82 | Aurora A enzyme activity (Aurora A): inhibited | tumor growth inhibition (MEF-Stat3-YFP tumors): 58% | pStat3 Tyr705 in tumors (pStat3 Tyr705 [1]): abolished | GI50 [2]: 2400 to 5400 nM | growth inhibition (DU145 xenografts): 81% | growth inhibition (MDA-MB-468 xenografts): 111% | growth inhibition (MDAH2774 xenografts; MDAH2774, 10 mg/kg twice daily p.o.): 71% | growth inhibition (MDAH2774 xenografts; MDAH2774, 30 mg/kg twice daily p.o., tumor regression): 139% | growth inhibition [3]: 48% | growth inhibition [4]: no growth inhibition | inhibition of constitutive pStat3 Tyr705 (pStat3 Tyr705 [5]; 0.1 µM): Significant inhibition | inhibition of constitutive pStat3 Tyr705 (pStat3 Tyr705 [5]; 0.25 –0.5 µM): near ablation of signal | pHisH3 staining (mitotic marker) (pStat3 Tyr705 [6]; MDAH2774 xenografts, 30 mg/kg, up to 16h post-dose): No modulation | recovery of pStat3 Tyr705 expression (pStat3 Tyr705 [6]; by 16 h after single 30 mg/kg dose, MDAH2774 xenografts): fully recovered | duration of significant inhibition of pStat3 (pStat3 Tyr705 [6]; single dose of 30 mg/kg, MDAH2774 xenografts): > 10 h | expression of p44/42 pMAPK and pAKT Ser473 in tumors (pStat3 Tyr705 [6]; treated tumors compared to control animals): No significant change | inhibition of pStat3 Tyr705 in tumor lysates (pStat3 Tyr705 [6]; xenografts harvested 2 h post treatment): Complete inhibition | pStat3 Tyr705 (LN-17 cells; 24 h): Dose-dependent inhibition | apoptotic markers Annexin V and PARP cleavage (LN-17 cells; 72 h): dose-dependent increase | viability (LN-17 cells; MTS, 72 h, charcoal-stripped FBS): loss of viability | Jak2 selectivity over Jak1 (Jak1): marginal selectivity over Jak1 | lethal toxicity or weight loss (doses tested, 26 days of dosing): No lethal toxicity or weight loss | red blood cell counts (mouse, in vivo, 10 mg/kg): no changes | red blood cell counts decrease (mouse, in vivo, 30 mg/kg): approximately 13%
